Data taken from paper PMC3481835 (Clinical pharmacology and therapeutics, 2011).
Read-outs that look alike come from different tables or passages of the source.

Experiments:
CYP3A4 [1] = conditions: cited from earlier work; for decrease in urinary 6β-hydroxycortisol to cortisol-ratio: range printed for the three inhibitors
[2] = Renal clearance of cortisol; type: in vivo, human
CYP3A4 [3] = target: T1, CYP3A4 (Homo sapiens, UniProt P08684); conditions: recombinant enzyme, pH 7.4
CYP2B6 [4] = target: T2, CYP2B6 (Homo sapiens, UniProt P20813); conditions: recombinant enzyme
T2 sequence (P20813 1-491): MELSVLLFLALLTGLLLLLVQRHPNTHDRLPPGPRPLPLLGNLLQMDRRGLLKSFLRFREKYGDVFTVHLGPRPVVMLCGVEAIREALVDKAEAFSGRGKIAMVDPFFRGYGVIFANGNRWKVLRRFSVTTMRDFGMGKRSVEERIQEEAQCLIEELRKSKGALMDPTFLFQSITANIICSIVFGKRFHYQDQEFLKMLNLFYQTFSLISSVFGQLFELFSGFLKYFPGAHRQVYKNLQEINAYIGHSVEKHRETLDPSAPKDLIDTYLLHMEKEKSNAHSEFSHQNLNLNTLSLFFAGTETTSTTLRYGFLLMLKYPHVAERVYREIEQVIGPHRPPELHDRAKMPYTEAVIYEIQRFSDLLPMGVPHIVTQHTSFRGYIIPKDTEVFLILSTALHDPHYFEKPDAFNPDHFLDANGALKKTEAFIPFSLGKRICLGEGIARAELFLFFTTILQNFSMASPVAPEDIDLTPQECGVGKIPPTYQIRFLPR

CYP2B6 [5] = target: T2, CYP2B6; test: 6β-hydroxylation by recombinantly-expressed CYP2B6; conditions: recombinantly-expressed enzyme
Fraction unbound = type: in vitro ADME; conditions: human, pooled human liver microsomes
How it was run: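 Pooled microsomes from three CYP3A5*3/*3 donors (equal protein each), 0.5 mg/mL, spiked with test compound at 5, 50 or 1000 nM, duplicates. Each sample split: one aliquot ultracentrifuged at 445,760 g, 140 min, 37 °C; the other held at 37 °C for the same time. Upper clear layer and uncentrifuged sample taken into ACN with deuterated internal standard; HPLC (C8, ammonium acetate/ACN gradient) with LC-MS.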

CYP3A4 [6] = type: in vivo, human
CYP3A4 [7] = target: T1, CYP3A4; test: Formation clearance; type: in vivo; conditions: 50 mg itraconazole
CYP3A4 [8] = target: T1, CYP3A4; test: in vitro; conditions: pH 7.4
CYP3A4 [9] = conditions: during treatment; cited from earlier work
CYP3A4 [10] = conditions: cited from earlier work; for predicted decrease in CYP3A4 mediated clearance: predicted from I/Ki
CYP3A4 [11] = target: T1, CYP3A4; test: in vitro; conditions: pH 7.4; remark: listed apart in the source
[12] = Plasma concentrations of cortisol and cortisone after itraconazole; type: in vivo, human; conditions: single doses 50, 200 and 400 mg po

T1 sequence (P08684 whole entry): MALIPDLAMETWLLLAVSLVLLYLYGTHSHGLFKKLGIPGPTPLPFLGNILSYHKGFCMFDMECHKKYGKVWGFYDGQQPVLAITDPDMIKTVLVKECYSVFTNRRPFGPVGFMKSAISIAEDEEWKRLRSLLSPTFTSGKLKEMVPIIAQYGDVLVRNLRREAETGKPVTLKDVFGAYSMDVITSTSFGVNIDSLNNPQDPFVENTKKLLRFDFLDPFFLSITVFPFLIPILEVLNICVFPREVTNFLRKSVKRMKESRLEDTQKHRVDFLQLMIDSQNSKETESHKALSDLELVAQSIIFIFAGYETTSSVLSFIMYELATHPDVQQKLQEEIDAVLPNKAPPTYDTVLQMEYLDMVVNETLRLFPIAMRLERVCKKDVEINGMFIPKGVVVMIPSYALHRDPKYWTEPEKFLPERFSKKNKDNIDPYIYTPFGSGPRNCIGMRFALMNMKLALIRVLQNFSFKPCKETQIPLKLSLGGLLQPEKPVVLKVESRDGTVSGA

Compound: CC(C)CN(C[C@@H](O)[C@H](Cc1ccccc1)NC(=O)O[C@H]1CCOC1)S(=O)(=O)c1ccc(N)cc1 [amprenavir]
- effect on urinary 6β-hydroxycortisol to cortisol ratio (CYP3A4 [1]): no significant inhibitory effect

Compound: CC[C@H]1OC(=O)[C@H](C)[C@@H](O[C@H]2C[C@@](C)(OC)[C@@H](O)[C@H](C)O2)[C@H](C)[C@@H](O[C@@H]2O[C@H](C)C[C@H](N(C)C)[C@H]2O)[C@](C)(OC)C[C@@H](C)C(=O)[C@H](C)[C@@H](O)[C@]1(C)O [clarithromycin]
- decrease in urinary 6β-hydroxycortisol to cortisol-ratio (CYP3A4 [1]): 15-65%

Compound: C[C@]12CCC(=O)C=C1CC[C@@H]1[C@@H]2[C@@H](O)C[C@@]2(C)[C@H]1CC[C@]2(O)C(=O)CO [cortisol]
- CL renal ([2]; both, human, urine and plasma): 0.283 mL/min
- intrinsic clearance (CLint), 6β-hydroxylation by CYP3A4 (CYP3A4 [3]): 0.18 mL/min/nmol CYP3A4
- v, 6β-hydroxylation by CYP2B6 (CYP2B6 [4]; human, 25 µM, pH 7.4): 0.11 pmol/min/pmol
- CYP3A4 mediated CLint relative to CYP2B6 mediated CLint (CYP2B6 [4]; human, pH 7.4): 40 fold
- apparent CYP2B6 mediated intrinsic clearance (CYP2B6 [4]; human, pH 7.4): 0.0045 mL/min/nmol P450
- 6β-hydroxylation detected with CYP2B6 (CYP2B6 [4]): observed

Compound: C[C@]12CCC(=O)C=C1CC[C@@H]1[C@@H]2C(=O)C[C@@]2(C)[C@H]1CC[C@]2(O)C(=O)CO [cortisone]
- 6β-hydroxylation detected with CYP2B6 (CYP2B6 [5]): not

Compound: C#C[C@]1(O)CC[C@H]2[C@@H]3CCC4=Cc5oncc5C[C@]4(C)[C@H]3CC[C@@]21C [danazol]
- decrease in urinary 6β-hydroxycortisol to cortisol-ratio (CYP3A4 [1]): 15-65%

Compound: CCC(C)n1ncn(-c2ccc(N3CCN(c4ccc(OCC5COC(Cn6cncn6)(c6ccc(Cl)cc6Cl)O5)cc4)CC3)cc2)c1=O (stereo not shown) [itraconazole]
- effect on renal clearance of cortisol ([2]; escalating itraconazole doses): unchanged
- fraction unbound at 140 min (Fraction unbound): 0.046 ± 0.01
- predicted decrease in oral midazolam clearance (CYP3A4 [6]; 50 mg ITZ): 30%
- predicted decrease in hepatic midazolam clearance (CYP3A4 [6]; 50 mg ITZ, from circulating ITZ and metabolites and in vitro IC50): 21%
- predicted decrease in oral midazolam clearance (CYP3A4 [6]; 200 mg ITZ): 77%
- decrease in the CLf processes (CYP3A4 [7]): No significant decrease
- Emax at 15 min (CYP3A4 [8]): 78 to 85%
- decrease in 4β-hydroxycholesterol concentrations (CYP3A4 [9]): 21-29%
- decrease in total cholesterol (CYP3A4 [9]): 10%
- decrease in MDZ CL/F (CYP3A4 [10]; 50 mg itraconazole): 50%
- predicted decrease in CYP3A4 mediated clearance (CYP3A4 [10]; 24-48 hours after 400 mg): 50-70%
- decrease in MDZ CL/F (CYP3A4 [10]; 200 and 400 mg itraconazole): 80%
- expected persistence of CYP3A4 inhibition (CYP3A4 [10]; after 400 mg, return to baseline at 72 hours): 48 h
- RKi (IC50,in vitro/IC50,in vivo), itraconazole-oral MDZ interaction (CYP3A4 [10]): 14.5
- predicted decrease in CYP3A4 mediated clearance (CYP3A4 [10]; first 24 hours after 400 mg): 70-90%
- Emax at 15 min (CYP3A4 [11]): 78 to 85%
- effect on the plasma concentrations of cortisol or cortisone [12]: no effect

Compound: Cc1ncc2n1-c1ccc(Cl)cc1C(c1ccccc1F)=NC2 [midazolam]
- in vivo fm attributed to CYP3A4, midazolam metabolism (CYP3A4 [10]; ref not given): 84%
